Screening results from PubChem BioAssay.
LGR2 antag: blocks bursicon-induced cAMP signaling via Drosophila LGR2 | HEK293 LGR2, CRE-luciferase, bursicon-stimulated, 4 h | inhibition, % at 9.99 µM | 0.35% of 380,000 active | AID 720647;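 active = drop in luminescence signal, shown as inhibition above about 50% in the replicate tests, limit read from the data, passing the limit was not always enough; inconclusive = probably only some replicates passing the limit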;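 also: agonist challenge used bursicon conditioned medium at about half maximal strength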
TROY NFkB inh: blocks TROY-dependent signaling in reporter cells | Q293 LMP1-TROYcd NF-kB luciferase reporter, 4 h | inhibition, % at 10 µM | 0.98% of 360,000 active;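 active = compounds whose plate-normalised and pattern-corrected inhibition of the luciferase reporter signal at the single screening dose is 50% or more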
XiGFP reactiv: activators of X-chromosome reactivation in mouse fibroblasts. XiGFP mouse fibroblasts, % GFP-positive cells imaging, 3 d; cells co-treated with 5-aza-dC sensitizer; scaled so ellipticine positive control = 100%. 0.055% of 360,000 active. activation, % at 7.58 µM;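 active = mean normalized replicate activation at least 10% and every replicate at or above 10%; inconclusive = only one of the two criteria met; inactive = mean below 10% and not all replicates reach 10%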
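System: XiGFP fibroblasts, SV40-immortalized. Medium: DMEM plus 5-aza-dC sensitizer. Doses: single point. Timing: 3 d treatment, 15 min room-temperature fixation. Control set: ellipticine 6 µM.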
EWS-Fli block: blocks EWS/Fli oncoprotein-driven transcription | 0.67% of 350,000 active | A673 NR0B1-luciferase reporter, viability-normalised | inhibition, % at 12.6 µM | AID 651661;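 active = mean inhibition of at least 50% after viability correction, with every replicate also passing that limit; inconclusive = mean reaches 50% but only one of two replicates passes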;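 also: firefly luciferase signal divided by Alamar Blue viability fluorescence both relative to DMSO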
TWEAK Fn14 block: inhibitors of TWEAK-Fn14 interaction signaling; 2% of 360,000 active; AID 1159606; inhibition, % at 10 µM; TWEAK-stimulated Fn14 reporter cells, luciferase luminescence, 8 h; in the data active = inhibition above about 50%
FN deposit inh: fibronectin deposition inhibition. AH1F fibroblasts, Alexa488-fibronectin deposition fluorescence, overnight. inhibition, % at 12.6 µM. 0.086% of 350,000 active. AID 743247;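 active = mean inhibition across replicates of 30% or more, regardless of how many single replicates reach that level; inconclusive = mean under 30% yet at least half of replicates reach 30%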
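Assay system: AH1F fibroblast monolayer, labelled fibronectin deposition. Amount: 10000 cells per well. Also added: labelled fibronectin 24 nM. Compound: single-point pinned compound. Incubation: cell attachment 1 h, compound and FN exposure overnight. Detection: fluorescence after three HBSS washes, excitation 485 nm, emission 525 nm. Read-out: inhibition of fibronectin deposition signal.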
Each line names hits and unclear results; the compound was inactive in the other large screens. Rows were chosen to be rich in hits. Some 2.3% of all compounds tested hit in one or more screens of this group.

CN1/C(=C\C(=O)c2cncc(Br)c2)C(C)(C)c2ccccc21	TWEAK Fn14 block 56 (no result: EWS-Fli block)
O=C(Nc1cc(Cl)cc(Cl)c1)N[C@H]1CC[C@H](CCNS(=O)(=O)c2cccc(F)c2)O[C@@H]1CO	none (no result: TROY NFkB inh, TWEAK Fn14 block)
CCOC(=O)c1c(NC(=S)N2CCOCC2)sc2c1CCN(C(=O)OCC)C2	LGR2 antag 63
CC(C)(C)c1ccc(-n2nc(C(N)=O)c(O)cc2=O)cc1	none
COc1ccc(Nc2nnc(-c3ccncc3)s2)cc1Cl	TROY NFkB inh 51
O=C(NCCc1cccs1)C(c1ccccc1)c1ccccc1	none
O=C(Nc1ccc(-c2cn3ccsc3n2)cc1)C1COc2ccccc2O1 (stereo unspecified)	TROY NFkB inh 57 (no result: LGR2 antag, XiGFP reactiv, EWS-Fli block, FN deposit inh)
CC(=O)N1CCc2cc(S(=O)(=O)C(C)CC(=O)NCc3ccc(C)o3)ccc21 (stereo unspecified)	none
Cn1cnc([N+](=O)[O-])c1S(=O)(=O)Oc1ccccc1	none
Cc1ccc(NS(=O)(=O)c2ccc(NC(=O)CN(c3cc([N+](=O)[O-])ccc3C)S(C)(=O)=O)cc2)c(C)c1	TWEAK Fn14 block 62
Cc1ccc(NCc2nc3ccccc3n2C)cc1	TWEAK Fn14 block 66 (no result: LGR2 antag, XiGFP reactiv, EWS-Fli block, FN deposit inh)
Cc1cc(C(=O)COc2cccc([N+](=O)[O-])c2)c(C)n1C1CC1	none (no result: LGR2 antag)
C[C@@H]1CN([C@H](C)CO)C(=O)c2cc(C#CCN(C)C)cnc2O[C@@H]1CN(C)Cc1ccc(C(=O)O)cc1	none (no result: TROY NFkB inh, TWEAK Fn14 block)
CC1=C(C(=O)Nc2cccc(F)c2)C(c2ccsc2)C2=C(CC(C)(C)CC2=O)N1 (stereo unspecified)	EWS-Fli block 54 (no result: FN deposit inh)
O=S(=O)(c1cccc(NC(=S)N2CCN(c3cccc(Cl)c3)CC2)c1)C(F)F	TWEAK Fn14 block 83
COc1ccc(CCn2c(C)cc(C(=O)CN3C(=O)C(=O)N(Cc4ccco4)C3=O)c2C)cc1	XiGFP reactiv 34
C=CC1c2ccccc2/C=C(C(=O)OC)\C(C(=O)OC)=C/N1Cc1ccc(OC)cc1 (stereo unspecified)	none (no result: LGR2 antag, TROY NFkB inh, XiGFP reactiv, TWEAK Fn14 block, FN deposit inh)
CC1=NN(c2nc(-c3ccc(C)cc3)cs2)C(=O)C1N=Nc1cccc(O)c1 (stereo unspecified)	TWEAK Fn14 block 50
CCCNC(=O)N[C@H]1CC[C@@H](CC(=O)NC2CCCCC2)O[C@@H]1CO	none (no result: TROY NFkB inh, TWEAK Fn14 block)
Cc1cc(/C=c2/sc3nc4ccccc4n3c2=O)c(C)n1-c1ccccn1	TROY NFkB inh 75, TWEAK Fn14 block 83 (no result: LGR2 antag, XiGFP reactiv, EWS-Fli block, FN deposit inh)
CC1=CC(=C(C#N)c2nc3ccccc3s2)C=C(C)N1c1ccc(F)cc1	none (no result: FN deposit inh)
COc1cc(N2C(=O)C=CC2=O)c(OC)cc1Cl	FN deposit inh 35
C[C@H](CO)N1C[C@H](C)[C@H](CN(C)C(=O)Nc2ccc(F)cc2)Oc2ccc(NC(=O)Nc3ccc(F)cc3)cc2C1=O	none (no result: TROY NFkB inh, TWEAK Fn14 block, FN deposit inh)
O=C(/C=C/c1ccccc1)CCN1CCOCC1	none
Cc1ccc(CNC(=O)C2CC(c3cc(C(F)(F)F)cc(C(F)(F)F)c3)=NO2)o1 (stereo unspecified)	EWS-Fli block 54
C[C@H]1CN([C@@H](C)CO)C(=O)c2cccc(NS(=O)(=O)c3cccs3)c2O[C@H]1CN(C)C(=O)Nc1ccc2c(c1)OCO2	none (no result: TROY NFkB inh, TWEAK Fn14 block, FN deposit inh)
CC[n+]1c(C=C2C=C(C)OC(C)=C2)sc2ccccc21	XiGFP reactiv 57, EWS-Fli block inconclusive
Cc1ccc(SCc2cc(=O)[nH]c(SCC(=O)Nc3cc(Cl)ccc3Cl)n2)cc1	TROY NFkB inh 59
COc1ccc(NC(=O)Nc2cccc3c2O[C@H](CN(C)C(=O)Nc2ccccc2)[C@@H](C)CN([C@@H](C)CO)C3=O)cc1	none (no result: TROY NFkB inh, TWEAK Fn14 block, FN deposit inh)
COc1ccc(C(=O)N2C=Cc3ccccc3C2C#N)cc1 (stereo unspecified)	none
CCCNC(=O)N[C@H]1C=C[C@@H](CC(=O)NCCc2ccccc2)O[C@H]1CO	none (no result: TROY NFkB inh, TWEAK Fn14 block)
C[C@H]1CN([C@@H](C)CO)S(=O)(=O)c2ccc(Br)cc2O[C@H]1CN(C)CC1CC1	none (no result: TROY NFkB inh, TWEAK Fn14 block)
CCN1CCc2nc(NC(=O)c3ccccc3)sc2C1	TWEAK Fn14 block 85 (no result: LGR2 antag, XiGFP reactiv, EWS-Fli block)
O=C(O)Cc1ccc2sc(-c3ccccc3)nc2c1	none (no result: EWS-Fli block)
O=C(COC(=O)c1ccc(S(=O)(=O)N2CCCC2)cc1)Nc1ccccc1	none
Cc1ccc(NC(=O)C2COc3ccccc3O2)cc1 (stereo unspecified)	TWEAK Fn14 block 51
COc1ccc2c3c(n(C)c2c1)[C@@H](CO)N(Cc1cccnc1)CC31CN(Cc2cccnc2)C1	none (no result: LGR2 antag, TROY NFkB inh, EWS-Fli block, TWEAK Fn14 block, FN deposit inh)
O=C(C[C@H]1C[C@@H]2c3cc(NS(=O)(=O)c4ccc(F)cc4)ccc3O[C@@H]2[C@@H](CO)O1)NCc1ccncc1	none (no result: TROY NFkB inh, TWEAK Fn14 block)
CCOC(=O)c1sc(NC(=O)Nc2ccc(Cl)cc2)cc1C	TWEAK Fn14 block 67 (no result: LGR2 antag, XiGFP reactiv, EWS-Fli block)
O=C(C[C@@H]1CC[C@@H]2[C@H](COC[C@@H](O)CN2C(=O)c2ccccc2)O1)NCCCN1CCOCC1	none (no result: TROY NFkB inh, TWEAK Fn14 block)
COc1ccccc1N1C(C)=CC(=C(C#N)c2nc3ccccc3s2)C=C1C	TROY NFkB inh 72, TWEAK Fn14 block 83 (no result: LGR2 antag)
C[C@@H]1CN([C@@H](C)CO)C(=O)c2cc(NC(=O)CCC(F)(F)F)ccc2O[C@H]1CN(C)S(=O)(=O)c1cn(C)cn1	none (no result: TROY NFkB inh, TWEAK Fn14 block, FN deposit inh)
C[C@@H]1CCCCO[C@H](CN(C)S(=O)(=O)c2ccccc2)[C@H](C)CN([C@H](C)CO)C(=O)c2cc(NS(C)(=O)=O)ccc2O1	none (no result: TROY NFkB inh, TWEAK Fn14 block, FN deposit inh)
CN(C)CCNC(=O)c1cc2c(s1)-c1ccc(Cl)cc1SC2	TWEAK Fn14 block 105
CCCN(C)C[C@H]1Oc2ncc(-c3cccc(C#N)c3)cc2C(=O)N([C@H](C)CO)C[C@@H]1C	none (no result: TROY NFkB inh, TWEAK Fn14 block)
O=C(O)c1ccc(-n2c(O)c(C=C3N=c4ccccc4=N3)sc2=S)cc1	TWEAK Fn14 block 54
O=C(O)/C=C/c1ccc([N+](=O)[O-])o1	none
CCc1ccc(C(C(=O)NC2CCCC2)N(C(=O)/C=C/C(=O)Nc2cc(C)on2)c2ccccc2C)cc1 (stereo unspecified)	TWEAK Fn14 block 56 (no result: EWS-Fli block)
COc1ccc(-c2noc(CCCC(=O)O)n2)cc1	TWEAK Fn14 block 78 (no result: LGR2 antag, XiGFP reactiv, EWS-Fli block)
CC(=O)c1sc(NC(=O)C2COc3ccccc3O2)nc1C (stereo unspecified)	TROY NFkB inh 56, TWEAK Fn14 block 87 (no result: LGR2 antag)
Cc1ccc(/C=C/C(=O)c2ccc([N+](=O)[O-])o2)cc1	EWS-Fli block 64 (no result: TROY NFkB inh, TWEAK Fn14 block)
Cc1c(CCC(=O)NCC(=O)NCC(=O)O)c(=O)oc2cc3oc4c(c3cc12)CCCC4	none
C[C@@H]1CN([C@@H](C)CO)C(=O)c2cc(NS(=O)(=O)c3ccc(F)cc3)ccc2O[C@@H]1CN(C)Cc1ccc(C(F)(F)F)cc1	EWS-Fli block 75 (no result: TROY NFkB inh, TWEAK Fn14 block, FN deposit inh)
COc1ccc(NC(=O)Nc2ccc3c(c2)C(=O)N([C@@H](C)CO)C[C@@H](C)[C@@H](CN(C)Cc2ccc(C(=O)Nc4ccccc4N)cc2)O3)cc1	none (no result: TROY NFkB inh, TWEAK Fn14 block)
